In article PMC10963326 (Heliyon, 2024):

Columns and labels:
human thrombin = human thrombin (Homo sapiens, UniProt P00734); experiment: Direct inhibition of human thrombin, chromogenic substrate; assay type: biochemical; details: highest concentration tested of 600 μM, data not shown
Procedure, shortened: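 Thrombin 6 nM final in 20 mM Tris-HCl pH 7.4, 100 mM NaCl, 2.5 mM CaCl2, 0.1% PEG8000, with or without 0.02% Tween80, at 25 or 37 °C. Test compound (DMSO vehicle) added, then either 10 min preincubation or none. Spectrozyme TH at 50 μM final; initial A405 rate. Residual activity was the ratio to the no-compound rate, fitted to a logistic equation for IC50, HS and ΔY.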

thrombin exosite 1 = details: binding to exosite 1 ref 21; cited from earlier work

Row | inhibition of thrombin (human thrombin) | Molecule | Kd (thrombin exosite 1) [nM]
1 | did not inhibit | CCCCCCCCCCCCOS(=O)(=O)[O-].[Na+] [sodium dodecyl sulfate] | –
2 | – | [5 F]-Hir-(54–65)-(SO3^−) [HirP] | 28
